Compound activity as filed in PubChem.
SIRT5 block: SIRT5 desuccinylase inhibitors, primary screen, biochemical, fluorescence imaging, single point, set 5; NAD-dependent protein deacylase sirtuin-5, mitochondrial (Homo sapiens), Q9NXA8; Purified SirT5, succinyl-peptide AMC, trypsin-coupled fluorescence; inhibition, % at 15 µM; 330,000 tested, 1.1% active; AID 652115, 2013; in the data active means inhibition above about 15%
Target sequence (Q9NXA8 whole entry, looked up): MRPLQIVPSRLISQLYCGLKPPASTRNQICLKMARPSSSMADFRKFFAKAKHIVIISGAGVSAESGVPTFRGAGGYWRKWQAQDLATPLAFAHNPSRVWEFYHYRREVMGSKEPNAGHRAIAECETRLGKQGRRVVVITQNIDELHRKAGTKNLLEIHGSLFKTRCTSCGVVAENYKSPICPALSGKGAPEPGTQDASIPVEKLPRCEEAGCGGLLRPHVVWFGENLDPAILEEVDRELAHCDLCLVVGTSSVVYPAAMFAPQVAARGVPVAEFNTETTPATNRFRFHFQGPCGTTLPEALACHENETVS
PGC1a acetyl inh: inhibitors of PGC1a acetylation signal, primary screen, cell-based, U2OS, AlphaScreen, inhibitor mode | AlphaScreen anti-acetyl-lysine; with virally co-expressed GCN5 acetyltransferase | inhibition, % at 15.6 µM | 350,000 tested, 0.17% active;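 active means every replicate shows inhibition of at least 40%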;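 further: 0% = neutral control wells and 100% = positive control wells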
S100A4 inh HTS: inhibitors of S100A4-myosin IIA peptide binding, primary screen, biochemical, fluorescence polarization, TAMRA-MyoIIA peptide; Protein S100-A4 (Homo sapiens), P26447; inhibition, % at 10.7 µM; 360,000 tested, 0.14% active;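 active means mean inhibition of at least 70% across replicates, with every replicate also reaching that level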
Target sequence (P26447 whole entry, looked up): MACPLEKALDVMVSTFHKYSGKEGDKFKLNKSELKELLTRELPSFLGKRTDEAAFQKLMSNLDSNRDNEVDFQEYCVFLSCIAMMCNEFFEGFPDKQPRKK
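Test system – S100A4 monomer (human) · Compound – single-point compound testing · Schedule – 5 min incubation before reading · Probe or stimulus – TAMRA-labelled myosin IIA heavy-chain peptide probe, 5 nM · Benchmarks – neutral control DMSO, positive control TFP · Medium – Calcium-containing HEPES buffer, pH 7.2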
Cneo AK release: Cryptococcus neoformans cell lysis inducers, primary screen, AK release luminescence, single concentration; C. neoformans lysis, adenylate kinase release luminescence, 4 h; normalised: neutral wells 0, clomiphene wells 100; lysis activity, % at 15 µM; 360,000 tested, 0.2% active;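 active means mean lysis activity across replicates of at least 80%, whatever share of replicates individually reach that level; inactive means mean lysis activity below 80%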
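read-out = cell lysis signal | test system = log-phase Cryptococcus neoformans yeast cells | input = cells at 5 × 10^6 per mL | medium = fresh YPD growth medium | signal = luminescent adenylate kinase detection reagent | timing = 4 h at 37 °C static, read 1 h later | dosing = single dose | controls = Clomiphene as positive lysis control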
Ecoli rRNA inh: reduced GFP signal of wild-type E. coli, primary screen, bacterial rRNA inhibitor project, GFP/RFP fluorescence, OD600, single point; E. coli WT GFP vs humanized-ribosome RFP mutants, 24 h; active compounds read low; DMSO median 0, no signal -100; GFP signal change (wild-type ribosome), % (no concentration beside the values); 350,000 tested, 1.6% active;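 active means significant combined selectivity score with lowered wild-type GFP, culture density cut under 30%, mutant RFP and density less affected; inactive means any of these conditions unmet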
Statin myotox sup: suppressors of statin myotoxicity in C2C12 myotubes, primary screen, cell-based, single point, plate reader; rescue of ATP level, % at 7.49 µM; 330,000 tested, 0.78% active; C2C12 myotubes + simvastatin, ATP luminescence, 48 h; scaled: DMSO 0, geranylgeraniol control 100;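 active means mean ATP rescue above about 67%, or every replicate alone reaching that limit, limit read from the data, passing the limit was not always enough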;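 further: myotubes were challenged with 10 µM simvastatin during compound exposure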
Starred values were filed as active, the others as inactive. Hits are enriched below; roughly 3% of the tested compounds scored in any of these assays.

Screening O=C(NCc1cccnc1)c1ccc(Cl)c(S(=O)(=O)N2CCCCCC2)c1 returned SIRT5 block -2, PGC1a acetyl inh -1, S100A4 inh HTS 7, Cneo AK release 1, Ecoli rRNA inh -31 and Statin myotox sup -13.
Cc1ccc(/C=C(\CCC(=O)O)c2nc3ccccc3s2)cc1[N+](=O)[O-] was read as SIRT5 block 4, PGC1a acetyl inh 0, S100A4 inh HTS 2, Cneo AK release -1 and Ecoli rRNA inh -29*.
For O=C(C1CCCC1)N1C[C@H]2[C@@H](c3ccccc31)[C@H](CO)N2C(=O)c1cccnc1 the results were SIRT5 block 5, PGC1a acetyl inh -4, S100A4 inh HTS -2, Cneo AK release -5, Ecoli rRNA inh -2 and Statin myotox sup -17.
For CCOC(=O)C1=C(CN2CCOCC2)NC(=O)NC1c1cccc([N+](=O)[O-])c1 (stereo not drawn) the results were SIRT5 block 16*, PGC1a acetyl inh 3, S100A4 inh HTS -8, Cneo AK release 1, Ecoli rRNA inh 3 and Statin myotox sup 6.
For CO[C@@H]1CN(C)C(=O)c2ccc(NC(=O)c3cccc(F)c3)cc2OC[C@H](C)N(CC2CC2)C[C@@H]1C the results were SIRT5 block 1, PGC1a acetyl inh -38, S100A4 inh HTS -10, Cneo AK release 0, Ecoli rRNA inh 4 and Statin myotox sup -18.
Screening O=c1oc(-c2cc3ccccc3o2)nc2sc3c(c12)CCCC3 returned SIRT5 block -4, PGC1a acetyl inh 12, S100A4 inh HTS -10, Cneo AK release -2, Ecoli rRNA inh -23* and Statin myotox sup -66.
For C[C@H](CO)N1C[C@H](C)[C@@H](CN(C)Cc2ccc(Oc3ccccc3)cc2)Oc2ccc(NC(=O)Nc3ccccc3)cc2CC1=O the results were SIRT5 block 6, PGC1a acetyl inh -41, S100A4 inh HTS 22, Cneo AK release 1, Ecoli rRNA inh 6 and Statin myotox sup 79*.
Screening COc1ccc(NC(=O)CSc2nc(C)cs2)cc1OC returned PGC1a acetyl inh -12, Cneo AK release -1 and Statin myotox sup 7.
`CCS(=O)(=O)N1CCC2(CC1)CN(C(=O)Cc1ccccn1)[C@H](CO)c1[nH]c3cc(OC)ccc3c12` gave SIRT5 block 5, PGC1a acetyl inh 16, S100A4 inh HTS 4 and Ecoli rRNA inh 2.
`C[C@@H]1CN([C@H](C)CO)C(=O)c2cc(-c3ccc(F)cc3)cnc2O[C@@H]1CN(C)C(=O)NC1CCCC1` gave SIRT5 block -5, PGC1a acetyl inh 0, S100A4 inh HTS -10, Cneo AK release 7, Ecoli rRNA inh -2 and Statin myotox sup 9.
Screening CCOc1ccc(/C=N/NC(=S)NC2CC3CCC2C3)cc1 (stereo not drawn) returned SIRT5 block -2, PGC1a acetyl inh 8, S100A4 inh HTS 2, Cneo AK release 29 and Ecoli rRNA inh -17*.
`COc1cc(C(F)(F)F)c(C(=O)N(C)Cc2ccc(Cl)c(Cl)c2)cn1` gave SIRT5 block -1, PGC1a acetyl inh -4, S100A4 inh HTS -1, Cneo AK release 0 and Ecoli rRNA inh -22*.
For CC(=O)c1ccc(NC(=O)c2cc(Cl)sc2Cl)cc1 the results were SIRT5 block 0, S100A4 inh HTS 1 and Ecoli rRNA inh -30*.
C[C@H]1CN([C@@H](C)CO)C(=O)c2cccc(NS(=O)(=O)c3ccc(Cl)cc3)c2O[C@@H]1CN(C)CC1CC1 was read as SIRT5 block -4, PGC1a acetyl inh -13, S100A4 inh HTS 1, Cneo AK release 89* and Statin myotox sup 36.
For CN(C)C(=O)CSc1nc(-c2ccccc2)nc2c1CCCC2 the results were PGC1a acetyl inh -25, Cneo AK release 0 and Statin myotox sup 77*.
For CSc1ncnc2c1cnn2-c1ccc(C)cc1C the results were SIRT5 block -1, PGC1a acetyl inh 6, S100A4 inh HTS -3 and Ecoli rRNA inh -5.
O=[N+]([O-])c1cc(S(=O)(=O)C(F)(F)F)ccc1Sc1nc2ccccc2s1 was read as PGC1a acetyl inh 0, Cneo AK release 4 and Statin myotox sup 86*.
For CCCOc1ccc2ccccc2c1/C=C1\SC(=O)NC1=O the results were SIRT5 block -1, PGC1a acetyl inh 76*, S100A4 inh HTS -10, Cneo AK release -6, Ecoli rRNA inh -42 and Statin myotox sup -19.
Screening N#CC1=C(N)OC2=C(CCc3ccccc32)C1c1ccccc1Cl (stereo not drawn) returned SIRT5 block -1, PGC1a acetyl inh -1, S100A4 inh HTS -6, Cneo AK release 3, Ecoli rRNA inh -22* and Statin myotox sup -63.
For COc1ccccc1CNC(=S)NCc1ccc(Cl)cc1 the results were SIRT5 block 0, S100A4 inh HTS 2, Cneo AK release 137*, Ecoli rRNA inh -32 and Statin myotox sup -6.
For C[C@H]1CN([C@@H](C)CO)C(=O)c2cc(NC(=O)Cc3cn(C)c4ccccc34)ccc2O[C@@H]1CN(C)C(=O)Nc1ccccc1 the results were SIRT5 block 0, PGC1a acetyl inh -2, S100A4 inh HTS -12, Cneo AK release 1, Ecoli rRNA inh -2 and Statin myotox sup 36.
C[C@@H]1CN([C@H](C)CO)C(=O)c2cc(C#Cc3ccccc3)cnc2O[C@H]1CN(C)C(=O)c1ccccc1 was read as SIRT5 block 12, PGC1a acetyl inh 17, S100A4 inh HTS 25, Cneo AK release 29, Ecoli rRNA inh -1 and Statin myotox sup 13.
CCCN1C[C@@H](C)[C@H](OC)CN(C)C(=O)c2ccc(NC(=O)Nc3ccccc3F)cc2OC[C@@H]1C was read as SIRT5 block 5, PGC1a acetyl inh 5, S100A4 inh HTS -8, Cneo AK release -4, Ecoli rRNA inh 3 and Statin myotox sup 15.
COc1ccc(-c2cnc3c(c2)C(=O)N([C@H](C)CO)C[C@H](C)[C@@H](CN(C)S(=O)(=O)c2ccc(OC)cc2)O3)cc1 was read as PGC1a acetyl inh 2, Ecoli rRNA inh -3 and Statin myotox sup 41.
